The nature of data set [1]: Cytotoxicity against human Caco2 cells measured after 72 hrs by MTT assay. The data set is classed as cell-based. The conditions noted are these: Caco-2 cells. In short, it runs like this: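 Caco-2 viability was measured by MTT, and the median cytotoxic concentration (CC50) was derived.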
The subject of data set [2] is MCF7. Kind of data set: Cytotoxicity against human MCF7 cells assessed as growth inhibition at 10 uM measured after 72 hrs by CCK-8 assay relative to control. The class given is functional. Conditions: MCF7, 72 h, read-out: GI. For orientation: Formazan colour is commonly taken as a measure of viable cells.
For data set [3], the system named is HepG2. Kind of data set: Cytotoxicity against human HepG2 cells assessed as growth inhibition at 10 uM measured after 72 hrs by CCK-8 assay relative to control. The data set is classed as functional. The conditions noted are these: HepG2, 72 h, read-out: GI.
Data set [4] concerns Jurkat. Kind of data set: Cytotoxicity against human Jurkat cells assessed as growth inhibition at 10 uM measured after 72 hrs by CCK-8 assay relative to control. The data set is classed as functional. Conditions: read-out: GI.
Data set [5] concerns A549. Kind of data set: Cytotoxicity against human A549 cells assessed as growth inhibition at 10 uM measured after 72 hrs by CCK-8 assay relative to control. The class given is functional. Conditions: A549, 72 h, read-out: GI.
The subject of data set [6] is K562. Briefly: Cytotoxicity against human K562 cells assessed as growth inhibition at 10 uM measured after 72 hrs by CCK-8 assay relative to control. Conditions: K562, 72 h, read-out: GI. The class given is functional.
A short description of data set [7]: Inhibition of human alpha-glucosidase expressed in Saccharomyces cerevisiae using p-nitophenyl-alpha-glucopyranoside as substrate pretreated with substrate for 15 mins followed by enzyme addition measured after 15 mins. The method, boiled down:
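Enzyme from a recombinant gene expressed in Saccharomyces cerevisiae, diluted to 0.2 U/mL in 0.01 M PBS. Compound, at three concentrations in sodium phosphate buffer pH 6.8, was mixed with 2.5 mM pNPG stock and held 15 min at 37 °C. Enzyme was then added for a further 15 min at 37 °C, and absorbance was read at 405 nm. The no-enzyme blank was subtracted, and IC50 was taken as the concentration giving 50% inhibition.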

Data set [8] is described as follows: Selectivity index, ratio of CC50 for human Caco2 cells to IC50 for human alpha-glucosidase expressed in Saccharomyces cerevisiae. The method, boiled down: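 SI was calculated as Caco-2 CC50 (MTT) divided by the α-glucosidase IC50 from the pNPG assay.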
Data set [9] is described as follows: Non-competitive inhibition of human alpha-glucosidase expressed in Saccharomyces cerevisiae using varying levels of p-nitophenyl-alpha-glucopyranoside as substrate pretreated with substrate for 15 mins followed by enzyme addition measured after 15 mins by Lineweaver-burk plot analysis.
Data set [10] in a line: Competitive inhibition of human alpha-glucosidase expressed in Saccharomyces cerevisiae using varying levels of p-nitophenyl-alpha-glucopyranoside as substrate pretreated with substrate for 15 mins followed by enzyme addition measured after 15 mins by Lineweaver-burk plot analysis.

What is called CC50 is the concentration at which the toxic effect on the cells reaches its halfway point. Read a low CC50 as greater toxicity to the cells. Usually IC50 stands for the point on the concentration scale where inhibition reaches its midpoint. A word on the Ki: it is the equilibrium dissociation constant of an inhibitor or competing ligand from its target.

Counter-ions that a name gives are not always drawn.

In data set [1], `CCOC(=O)[C@@]1(O)OC(=O)C(Cc2ccc3c(c2)CCC(C)(C)O3)=C1c1ccc(O)cc1` had a half-maximal cytotoxic concentration (CC50) at 72 h of 519 µM. Moreover, the inhibition of growth at 10 µM in [2], in [3], in data set [4], in data set [5] and in data set [6] was less than 34% throughout. Also, the half-maximal inhibitory concentration (IC50) in [7] worked out at 44 µM. Also, in data set [8], the “Ratio CC50/IC50” value is given as 12. The Ki is 19 µM in data set [9] and 2.5 µM in [10].

Turning to `COc1cc(/C=C2\OC(=O)C(c3ccc(O)cc3)=C2O)ccc1O`, the inhibition of growth at 10 µM in data set [2], in [3], in data set [4], in data set [5] and in data set [6] was less than 34% in each case. For the same compound, in [7], the 50% inhibitory concentration (IC50) is 120 to 1300 µM.

Compound `COC(=O)[C@]1(Cc2ccc3c(c2)CCC(C)(C)O3)OC(=O)C(O)=C1c1ccc(O)cc1` yielded a CC50 at 72 h in data set [1] of more than 800 µM. Also, the inhibition of growth at 10 µM in [2], in data set [3], in [4], in data set [5] and in data set [6] was less than 34% throughout. Besides, the IC50 in [7] turned out to be 37 µM. For the same compound, the “Ratio CC50/IC50” value in data set [8] is given as more than 22. Further, the inhibition constant (Ki) in [9] came to 2.1 µM.

In [1], `COC(=O)c1cc(O)cc(OC)c1Oc1c(Cl)c(C)c(Cl)c(O)c1C(=O)O` [GEODIN HYDRATE] came in with a CC50 at 72 h of more than 800 µM. In addition, the inhibition of growth at 10 µM in data set [2], in data set [3], in [4], in [5] and in data set [6] was less than 34% each time. Also, in data set [7], the IC50 is 55 µM. Also, the “Ratio CC50/IC50” value in data set [8] is more than 15. Besides, the results for the Ki in data set [9] and in [10] were 5.5 µM and 6.3 µM, respectively.

Take `COC(=O)[C@@]1(O)OC(=O)C(Cc2ccc3c(c2)CCC(C)(C)O3)=C1c1ccc(O)cc1`: in data set [1], the CC50 at 72 h was 278 µM. For the same compound, the inhibition of growth at 10 µM in data set [2], in data set [3], in data set [4], in data set [5] and in [6] was less than 34% each time. For the same compound, the IC50 in [7] is 57 µM. Also, the “Ratio CC50/IC50” value in data set [8] was found to be 4.8. The Ki was 14 µM in [9] and 3.4 µM in data set [10].

As for `COc1cccc2c1C(=O)c1c(O)c3c(c(O)c1C2=O)C[C@@](O)(C(=O)CO)C[C@@H]3O[C@H]1C[C@H](N)[C@H](O)[C@H](C)O1` [DOXORUBICIN HYDROCHLORIDE], the inhibition of growth at 10 µM in data set [2], in data set [3], in data set [4], in data set [5] and in [6] was less than 34% each time.

`CC1(C)CCc2cc(CC3OC(=O)C(O)=C3c3ccc(O)cc3)ccc2O1` (configuration not stated): in data set [1], the CC50 at 72 h is more than 800 µM. The inhibition of growth at 10 µM in data set [2], in data set [3], in data set [4], in data set [5] and in data set [6] was less than 34% each time. For the same compound, the concentration for half-maximal inhibition (IC50) in data set [7] came out at 34 µM. Further, the “Ratio CC50/IC50” value in data set [8] is more than 24. In [9], the Ki turned out to be 0.43 µM.

The compound `COC(=O)c1cc(O)cc(OC)c1Oc1c(Cl)c(C)c(Cl)c(O)c1C(=O)OC` [METYL DICHLOROASTERRATE] gave a CC50 at 72 h in [1] of more than 800 µM. For the same compound, the inhibition of growth at 10 µM in [2], in [3], in data set [4], in data set [5] and in data set [6] was less than 34% throughout. For the same compound, the 50% inhibitory concentration (IC50) in data set [7] stood at 90 µM. For the same compound, in [8], the “Ratio CC50/IC50” value was more than 8.9. The inhibition constant (Ki) in [9] came to 2.8 µM.

In data set [1], `CC1(C)CCc2cc(CC3=C(c4ccc(O)cc4)[C@@](O)(C(=O)O)OC3=O)ccc2O1` gave a half-maximal cytotoxic concentration (CC50) at 72 h of more than 800 µM. In addition, the inhibition of growth at 10 µM in data set [2], in [3], in data set [4], in [5] and in data set [6] was less than 34% each time. In addition, in data set [7], the IC50 was determined as 95 µM. In addition, the “Ratio CC50/IC50” value in data set [8] was more than 8.5. For the same compound, the Ki in [9] came out at 4.7 µM; in [10] it was 9.2 µM.

Regarding `COC(=O)c1cc(O)cc(OC)c1C(=O)c1c(O)cc(C)c(Cl)c1O`, the inhibition of growth at 10 µM in data set [2], in [3], in data set [4], in data set [5] and in data set [6] was less than 34% throughout. Also, in data set [7], the IC50 lay in the range of 120 to 1300 µM.

Regarding `OC[C@H]1NC[C@H](O)[C@@H](O)[C@@H]1O` [DUVOGLUSTAT], in [7], the IC50 was 79 µM.

Compound `Cc1c(O)c(O)c(O)c(C=O)c1-c1cc2c(C=O)c(C)c(O)c(O)c2o1` returned a 50% cytotoxic concentration (CC50) at 72 h in data set [1] of more than 800 µM. For the same compound, the inhibition of growth at 10 µM in data set [2], in data set [3], in [4], in [5] and in data set [6] was less than 34% in each case. Moreover, the IC50 in data set [7] was found to be 33 µM. In addition, the “Ratio CC50/IC50” value in [8] was more than 24. For the same compound, the inhibition constant Ki in data set [9] worked out at 7.2 µM; in [10], 2.5 µM.

As to `C[C@H]1O[C@H](O[C@H]2[C@H](O)[C@@H](O)[C@@H](O[C@H]3[C@H](O)[C@@H](O)C(O)O[C@@H]3CO)O[C@@H]2CO)[C@H](O)[C@@H](O)[C@@H]1N[C@H]1C=C(CO)[C@@H](O)[C@H](O)[C@H]1O` (some centres not stated) [ACARBOSE], the IC50 in [7] was determined as 101 µM.

With `COC(=O)c1cc(O)cc(OC)c1Oc1cc(C)cc(O)c1C(=O)O` [ASTERRIC ACID], the inhibition of growth at 10 µM in [2], in [3], in data set [4], in data set [5] and in [6] was less than 34% in each case.

`Cc1cc(O)c2c(c1)C(=O)c1cc(O)cc(O)c1C2=O` [EMODIN] yielded a CC50 at 72 h in data set [1] of more than 800 µM. Also, the inhibition of growth at 10 µM in [2], in [3], in data set [4], in data set [5] and in data set [6] was less than 34% each time. Moreover, the IC50 in data set [7] was 19 µM. For the same compound, the “Ratio CC50/IC50” value in data set [8] was more than 43. Also, the Ki in data set [9] amounted to 0.79 µM.

Turning to `COC(=O)c1cc(O)cc(OC)c1C(=O)c1c(O)c(Cl)c(C)c(Cl)c1O` [DIHYDROGEODIN], the inhibition of growth at 10 µM in data set [2], in data set [3], in [4], in data set [5] and in data set [6] was less than 34% in each case. Besides, the IC50 in data set [7] fell in the range of 120 to 1300 µM.

With `COc1cc(O)cc(C(=O)O)c1Oc1cc(C)cc(O)c1C(=O)O`, in data set [1], the 50% cytotoxic concentration (CC50) at 72 h was more than 800 µM. The inhibition of growth at 10 µM in data set [2], in data set [3], in [4], in data set [5] and in [6] was less than 34% in each case. The concentration for half-maximal inhibition (IC50) in data set [7] came out at 9.9 µM. Besides, the “Ratio CC50/IC50” value in data set [8] is on record as more than 81. For the same compound, the Ki was determined as 0.6 µM in data set [9] and 1.4 µM in [10].

For `COC(=O)c1cc(O)cc(OC)c1Oc1cc(C)c(Cl)c(O)c1C(=O)O`, the inhibition of growth at 10 µM in [2], in [3], in data set [4], in [5] and in data set [6] was less than 34% each time. Further, in data set [7], the 50% inhibitory concentration (IC50) is 120 to 1300 µM.

(Values after ChEMBL document CHEMBL4002578, “α-Glucosidase Inhibitors from the Marine-Derived Fungus Aspergillus flavipes HN4-13” (J Nat Prod, 2016).)
